High-throughput results from PubChem BioAssay.
A selection: hits, their analogues and other compounds. The true share with any hit is near 2.3%.
ATG4B inh: ATG4B (human) cysteine protease inhibition | Q9Y4P1 | ATG4B cleavage of LC3-PLA2, NBD-HPC fluorescence, 1 h | inhibition, % at 8.33 µM | actives 0.51% (n = 340,000); in the data active = inhibition above about 40%
Target sequence (Q9Y4P1 whole entry, looked up): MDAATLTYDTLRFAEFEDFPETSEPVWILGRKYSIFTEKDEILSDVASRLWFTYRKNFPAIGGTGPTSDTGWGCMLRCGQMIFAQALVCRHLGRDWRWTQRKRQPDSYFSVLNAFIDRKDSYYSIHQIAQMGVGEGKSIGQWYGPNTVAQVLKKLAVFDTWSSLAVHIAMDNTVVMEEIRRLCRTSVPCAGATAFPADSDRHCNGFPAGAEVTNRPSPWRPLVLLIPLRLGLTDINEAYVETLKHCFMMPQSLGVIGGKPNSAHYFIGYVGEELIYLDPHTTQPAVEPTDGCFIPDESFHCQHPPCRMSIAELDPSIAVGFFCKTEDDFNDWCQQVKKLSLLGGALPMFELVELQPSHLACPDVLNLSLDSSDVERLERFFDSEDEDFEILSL
CAL PDZ FP-1: blocks peptide binding to the human CAL PDZ domain | actives 0.92% (n = 300,000) | purified CAL PDZ, TMR-peptide fluorescence polarization, 1 h | inhibition, % at 24.9 µM;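 active = mean inhibition of at least 30% with at least half of replicates also reaching 30%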;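 note: 0% = DMSO neutral control and 100% = excess unlabeled competitor peptide PRC23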
CAL PDZ FP-2: inhibitors of human CAL PDZ peptide binding | purified CAL PDZ, TMR-peptide fluorescence polarization, 1 h | inhibition, % at 20 µM | actives 0.02% (n = 330,000) | AID 504414;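 active = highest replicate inhibition of at least 40%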;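 note: plate controls were DMSO neutral control wells for no effect and unlabeled competitor peptide control wells for full effect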
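System: tagged CAL PDZ domain. Schedule: 1 h room-temperature incubation prior to read. Signal: fluorescence polarization (mP). Measure: percent inhibition from loss of millipolarization.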
SR-BI uptake up: enhances SR-BI lipid uptake from DiI-HDL | actives 0.096% (n = 320,000) | activation, % at 12.5 µM | CHO ldlA[mSR-BI] cells, DiI-HDL uptake fluorescence, 3 h; 100 = double the neutral-control signal | AID 504775;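 active = mean replicate activation of at least 60% and every replicate at or above 60%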;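 note: 0% = median plate neutral-control signal and 100% = twice that signal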
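Test system: SR-BI-overexpressing, LDLR-lacking CHO cells; Also added: labelled HDL, 10 µg/mL; Measured by: bottom-read cell fluorescence after medium removal, ex 550/em 595 nm; Timing: 3 h uptake period with compound, 37 °C; Buffer or medium: F12, 0.5% BSA, 25 mM HEPES; Doses: single compound concentration, delivered by pin transfer.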
SR-BI HDL uptake: mouse SR-BI HDL lipid transfer inhibition. Q61009. ldlA[mSR-BI] CHO cells, DiI-HDL uptake fluorescence, 3 h. inhibition, % at 12.5 µM. actives 0.96% (n = 320,000). AID 488896;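 active = mean replicate inhibition of at least 70% and a set share of replicates each scoring 70 or more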;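 note: 0% = median of neutral control wells and 100% = median of positive control wells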
Numbers without * were called inactive; . = no result shown.

SMILES	ATG4B inh	CAL PDZ FP-1	CAL PDZ FP-2	SR-BI uptake up	SR-BI HDL uptake
CCCCCCCC(=O)Nc1ccc(C(=O)N/N=C/c2cccc([N+](=O)[O-])c2)cc1	-0.8	-3.2	2.9	-86.9	86.9*
CSCCC(NC(=O)COc1ccccc1)C(=O)N1CCN(c2ccccc2Cl)CC1 (stereo not given)	-4.5	3.1	-1.1	-26.1	26.1
CCOC(=O)C(Cc1ccccc1)c1ccnc2ncnn12 (stereo not given)	-9.4	34.0*	0.4	16.5	-16.5
Cc1csc(=O)n1CC(=O)OCC(=O)Nc1ccc(Cl)cc1F	1.9	.	-0.3	22.2	-22.2
CCSc1nc(N2CCCCC2)c2c(c1C#N)CCCC2	2.1	-0.4	0.0	-76.4	76.4*
CN(NC(=O)c1ccccc1F)c1ccc([N+](=O)[O-])cn1	-7.5	54.8*	-0.8	-1.0	1.0
COc1ccc2c(c1)cc(C(=O)N/N=C/c1c(O)c(C(=O)O)cc3ccccc13)n2C	-5.9	-2.9	.	-86.2	86.2*
COc1ccc(-c2cc(C(F)(F)F)n3nc(C(=O)NCCN4CCOCC4)cc3n2)cc1	-4.5	-7.6	1.1	-76.9	76.9*
Cc1nnsc1C(=O)N1CCN(c2ccc(F)cc2)CC1	-6.1	36.8*	-0.2	18.1	-18.1
O=C(CC1C(=O)NCCN1Cc1cccc(F)c1)NCCCCCN1CCOCC1 (stereo not given)	-7.5	48.3*	-1.1	29.1	-29.1
CN(C)c1ccc(S(=O)(=O)N2CCCCC2)cc1NC(=O)CCNC(=O)c1ccccc1Cl	-7.0	-3.5	-0.7	-37.3	37.3
O=C(Nc1cccc(F)c1)c1ccco1	-18.2	0.8	53.6*	4.3	-4.3
Cc1cc(C)n(CC(=O)N2CCCC(C(=O)c3cccc(OC(C)C)c3)C2)n1 (stereo not given)	-2.0	0.8	-0.5	1.2	-1.2
Cc1ccc(C(=O)Nc2ccc(C(=O)N/N=C/c3c[nH]c4ccccc34)cc2)cc1	-4.9	-0.5	-3.4	-93.9	93.9*
COc1ccc2cc(-c3cc(C(=O)OCC(=O)Nc4c(C)n(C)n(-c5ccccc5)c4=O)c4ccccc4n3)ccc2c1	-8.8	-4.2	-1.1	-76.1	76.1*
COc1ccc(C(=O)Nc2ccc(N3CCN(C)CC3)cc2)cc1	1.9	0.2	-0.1	12.8	-12.8
COc1ccc(NC(=O)NC2(C)CCS(=O)(=O)C2)cc1 (stereo not given)	2.4	62.8*	-1.8	4.8	-4.8
O=C(O)c1ccc(N=NNc2cccc([N+](=O)[O-])c2)cc1	7.6	5.8	-0.3	20.1	-20.1
CC1CCCCC1NS(=O)(=O)CCNC(=O)c1ccccc1 (stereo not given)	7.4	34.9*	0.0	9.4	-9.4
Cc1cccc(C(O)(C(=O)NNc2ccc3ccccc3n2)c2cccc(C)c2)c1	-3.1	1.3	-1.1	-21.4	21.4
O=C(NN(CC(O)COc1ccccc1)CC(O)COc1ccccc1)c1ccccc1 (stereo not given)	-7.0	.	-3.7	21.1	-21.1
COc1cc(-c2noc(C)c2/C=C/c2cccc([N+](=O)[O-])c2)cc(OC)c1OC	-16.7	-4.7	-1.0	-81.0	81.0*
COc1cc(/C=N/NC(=O)c2cccnc2)ccc1OC(=O)c1cc(OC)c(OC)c(OC)c1	-11.4	5.4	-4.0	-73.4	73.4*
CC(C)(CC(=O)c1ccccc1)CC(=O)c1ccccc1	-8.1	-3.4	8.6	-0.9	0.9
O=C(/C=C/c1ccc(Cl)cc1)c1cccnc1	7.4	-2.1	0.9	3.7	-3.7
SMILES	ATG4B inh	CAL PDZ FP-1	CAL PDZ FP-2	SR-BI uptake up	SR-BI HDL uptake
CC(C)NC(=O)CSc1nnc(CNC(=O)OC(C)(C)C)n1C	5.1	84.0*	0.4	-1.9	1.9
CCOC(=O)Nc1cc(N)ncn1	-0.2	-2.6	0.0	0.1	-0.1
Cc1ccc(-c2[nH]nc(N)c2N=Nc2ccccc2C)cc1	-3.9	-3.6	0.2	-75.9	75.9*
CS(=O)(=O)N1N=C(c2cccs2)CC1c1ccco1 (stereo not given)	9.6	1.7	0.6	-3.5	3.5
Cc1ccc(CN(C)c2ccc(S(=O)(=O)N3CCCC3)cn2)cc1	6.1	.	-0.2	19.8	-19.8
CCCCCCC(=O)Nc1nc(C)c(-c2csc(Nc3cc(Cl)ccc3C)n2)s1	-1.6	-4.2	0.6	-63.5	63.5
CCc1ccc(C2C(C#N)=C(N)N(N(C)C)C3=C2C(=O)CCC3)cc1 (stereo not given)	-9.7	-1.0	-0.1	-11.9	11.9
Cc1ccc(CNC(=O)c2cc3c(-c4ccc(Cl)cc4)nn(C)c3s2)o1	-8.9	-4.4	-4.7	-76.4	76.4*
COc1ccc(Nc2nc(-c3ccc(OC)cc3)cs2)cc1	-4.9	.	-0.8	-40.8	40.8
Cc1ccc(C(=O)Nc2c(N)nc(SCC(=O)NCC3CCCO3)[nH]c2=O)cc1 (stereo not given)	3.3	-1.7	-0.5	-4.2	4.2
Cc1ccc(NC(=O)CNC(=O)c2ccc(OC(F)F)cc2)cc1S(=O)(=O)N1CCCCCC1	-43.5	-4.9	-1.0	-32.5	32.5
Cc1ccccc1NC1=NC(=S)N(c2ccccc2)C12CCOC(C)(C)C2 (stereo not given)	-7.1	42.0*	16.7	5.7	-5.7
Cc1ccccc1OCc1nc(-c2ccc(NC(=O)c3ccc4c(c3)OCO4)cc2)no1	-12.3	-2.7	-0.4	-90.6	90.6*
COc1ccc(CNS(=O)(=O)c2c(C(=O)N3CCCCC3)c(C)n(C)c2C)cc1	-2.9	3.6	-2.4	17.6	-17.6
Oc1ccc(Nc2nc3ccccc3nc2Nc2ccc(O)cc2)cc1	0.3	-2.4	-1.4	-90.1	90.1*
Cc1nc(N2CCCCC2)c2c(C)c(C(=O)Nc3ccc4c(c3)OCCO4)sc2n1	-3.7	1.0	-2.0	-77.4	77.4*
CCN(CC(=O)Nc1ccc(NC(C)=O)cc1)C(=O)CC1OC(=O)c2ccccc21 (stereo not given)	-2.2	-2.7	-2.1	11.6	-11.6
Cc1cc(NC(=O)c2ccc3nc(-c4ccccc4)c(-c4ccccc4)nc3c2)no1	9.1	-1.2	.	-80.2	80.2*
O=C(CN1C(=O)NC2(CCCC2)C1=O)NCc1ccccc1	1.3	0.2	-1.6	.	-25.2
CSCC[C@H](NC(=O)[C@H](Cc1ccccc1)n1c(=O)[nH]c2ccccc2c1=O)C(=O)N[C@@H](Cc1ccccc1)C(=O)O	-25.0	1.0	-0.9	14.6	-14.6
CC(O)(c1ccccc1)c1ccc2ccccc2n1 (stereo not given)	0.5	44.7*	-0.7	16.1	-16.1
COc1cc2c(cc1NC(=S)Nc1cccc3ccccc13)oc1ccccc12	-7.1	-3.7	.	-76.8	76.8*
OC(CNCC1CCCO1)Cn1c2ccccc2c2ccccc21 (stereo not given)	-0.1	-48.7	-0.7	5.8	-5.8
Cc1ccc(-n2nc3c(N4CCC(C(=O)N5CCN(C)CC5)CC4)nnc(C)c3c2C)cc1	10.8	3.0	-1.3	-0.6	0.6
Cc1cccc(/C(N)=N/OC(=O)c2cccs2)c1	-11.6	53.1*	-1.5	6.6	-6.6
CN=c1sc2c(n1C)C(=O)c1ccccc1C2=O	-7.4	2.6	0.7	4.6	-4.6
